From ChEMBL document CHEMBL4251637, “Picolyl amides of betulinic acid as antitumor agents causing tumor cell apoptosis” (Eur J Med Chem, 2018)
Active and inactive are the calls of the source. The rule behind the calls is not given here.

What was measured:
[1] = system: G-361; assay: Cytotoxicity against human G361 cells after 72 hrs by calcein-AM dye based fluorescence assay; format: functional, cell-based; details: G-361, 72 h
Procedure, shortened: (§1)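 Cells from ATCC, grown in DMEM with 10% fetal bovine serum, 2 mM L-glutamine and 1% penicillin-streptomycin at 37 °C, 5% CO2, humidified, and passaged by trypsinization two or three times weekly. Compound exposure lasted 72 h and the read-out was IC50 (µM).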

[2] = system: CCRF-CEM; assay: Cytotoxicity against human CEM cells after 72 hrs by calcein-AM dye based fluorescence assay; format: functional, cell-based; procedure, shortened: as §1
[3] = system: MCF7; assay: Cytotoxicity against human MCF7 cells after 72 hrs by calcein-AM dye based fluorescence assay; format: functional, cell-based; details: MCF7, 72 h; procedure, shortened: as §1
[4] = Therapeutic index, ratio of IC50 for human BJ cells to IC50 for human G361 cells; format: toxicity; details: BJ cells versus G361 cells, read-out: Ratio IC50
Procedure, shortened: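 Therapeutic index is IC50 in normal BJ fibroblasts divided by IC50 in G-361 melanoma cells. Both IC50 values come from the 72 h cytotoxicity test, with cells grown in DMEM with 10% FBS, 2 mM L-glutamine and antibiotics at 37 °C, 5% CO2.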

[5] = system: HeLa; assay: Cytotoxicity against human HeLa cells after 72 hrs by calcein-AM dye based fluorescence assay; format: functional, cell-based; procedure, shortened: as §1
[6] = system: BJ; assay: Cytotoxicity against human BJ cells after 72 hrs by calcein-AM dye based fluorescence assay; format: cell-based; procedure, shortened: as §1
[7] = system: G-361; assay: Induction of apoptosis in human G361 cells assessed as increase in caspase-3/7 activity using Ac-DEVD-AMC as substrate at 25 uM after 24 hrs by fluorescence assay relative to control; format: functional
Procedure, shortened: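 Treated G-361 cells (0.5–25 µM, 24 h) were extracted on ice in CHAPS/HEPES buffer pH 7.4 with protease inhibitors, and lysates equalized by Bradford protein. Incubated 1 h with Ac-DEVD-AMC in PIPES/DTT buffer pH 7.3; Ac-DEVD-CHO lysates served as negative control. Fluorescence read at 346/442 nm and expressed as fold over untreated control. Three experiments in triplicate; one-way ANOVA.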

[8] = system: G-361; assay: Cell cycle arrest in human G361 cells assessed as increase in accumulation at G0/G1 phase at 0.5 to 25 uM after 24 hrs by propidium iodide staining-based flow cytometry; format: functional
Procedure, shortened: (§2)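 G-361 melanoma cells grown in DMEM with 10% FBS, 2 mM L-glutamine and penicillin-streptomycin at 37 °C, 5% CO2. Cells were seeded and left 24 h, then treated with 0.5, 2.5, 12.5 or 25 µM for 24 h. Trypsinized cells were fixed and stained with 0.1% Triton X-100, 0.2 mg/mL RNase A and 10 µg/mL propidium iodide in PBS. DNA content was read by flow cytometry and phases quantified from histograms; three repeats.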

[9] = system: G-361; assay: Cell cycle arrest in human G361 cells assessed as increase in accumulation at sub-G1 phase at 0.5 to 25 uM after 24 hrs by propidium iodide staining-based flow cytometry; format: functional; procedure, shortened: as §2
[10] = system: G-361; assay: Cell cycle arrest in human G361 cells assessed as reduction in accumulation at G2/M phase at 0.5 to 25 uM after 24 hrs by propidium iodide staining-based flow cytometry; format: functional; procedure, shortened: as §2
[11] = target: Mitogen-activated protein kinase; ERK1/ERK2 (Homo sapiens) (UniProt P27361+P28482); assay: Inhibition of ERK1/2 phosphorylation at Thr202/Tyr204 in human G361 cells at 12.5 to 25 uM after 24 hrs by Western blotting analysis relative to control; format: cell-based
Procedure, shortened: (§3)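 G-361 cells seeded in 100-mm dishes at 1.5 × 10⁶ cells/mL and stabilized 24 h, then treated 24 h with 0.5–25 µM; DMSO vehicle controls. Lysed in RIPA buffer pH 7.4 and protein measured by Bradford. Run on 10% or 12% SDS-PAGE, blotted to nitrocellulose, probed overnight with primary antibodies, then HRP secondary and chemiluminescence. β-actin loading control, compared with untreated cells; three repeats.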

[12] = system: G-361; assay: Induction of apoptosis in human G361 cells assessed as increase in cleaved caspase-7 expression at 0.5 to 25 uM after 24 hrs by Western blot analysis; format: functional, cell-based; procedure, shortened: as §3
[13] = system: G-361; assay: Induction of apoptosis in human G361 cells assessed as downregulation of phosphorylated Rb expression at 12.5 to 25 uM after 24 hrs by Western blot analysis; format: functional, cell-based; procedure, shortened: as §3
[14] = system: G-361; assay: Induction of apoptosis in human G361 cells assessed as effect on Mcl1 expression level at 0.5 to 25 uM after 24 hrs by Western blot analysis; format: functional, cell-based; procedure, shortened: as §3
[15] = system: G-361; assay: Induction of apoptosis in human G361 cells assessed as effect on Bcl2 expression level at 0.5 to 25 uM after 24 hrs by Western blot analysis; format: functional, cell-based; procedure, shortened: as §3
[16] = system: G-361; assay: Induction of apoptosis in human G361 cells assessed as increase in cleaved PARP expression at 0.5 to 25 uM after 24 hrs by Western blot analysis; format: functional, cell-based; procedure, shortened: as §3
[17] = system: G-361; assay: Effect on total p44/42 level in human G361 cells at 0.5 to 25 uM after 24 hrs by Western blot analysis; format: cell-based; details: g-361, 24 h; procedure, shortened: as §3
[18] = system: G-361; assay: Induction of apoptosis in human G361 cells assessed as effect on p53 protein expression level at 0.5 to 25 uM after 24 hrs by Western blot analysis; format: functional, cell-based; procedure, shortened: as §3
[19] = system: G-361; assay: Induction of apoptosis in human G361 cells assessed as downregulation of total Rb expression at 12.5 to 25 uM after 24 hrs by Western blot analysis; format: functional, cell-based; procedure, shortened: as §3

Chain of Mitogen-activated protein kinase; ERK1/ERK2 (Homo sapiens) (P27361 whole entry, looked up): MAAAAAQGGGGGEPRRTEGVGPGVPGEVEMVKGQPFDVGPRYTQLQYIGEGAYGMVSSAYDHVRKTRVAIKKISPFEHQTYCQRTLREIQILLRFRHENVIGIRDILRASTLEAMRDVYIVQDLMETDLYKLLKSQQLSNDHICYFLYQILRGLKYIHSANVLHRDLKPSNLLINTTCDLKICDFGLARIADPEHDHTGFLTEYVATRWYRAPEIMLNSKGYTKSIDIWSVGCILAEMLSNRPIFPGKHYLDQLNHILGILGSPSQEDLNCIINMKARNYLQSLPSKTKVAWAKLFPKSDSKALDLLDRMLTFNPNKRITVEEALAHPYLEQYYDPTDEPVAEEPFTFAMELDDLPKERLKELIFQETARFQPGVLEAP
Chain of Mitogen-activated protein kinase; ERK1/ERK2 (Homo sapiens) (P28482 whole entry, looked up): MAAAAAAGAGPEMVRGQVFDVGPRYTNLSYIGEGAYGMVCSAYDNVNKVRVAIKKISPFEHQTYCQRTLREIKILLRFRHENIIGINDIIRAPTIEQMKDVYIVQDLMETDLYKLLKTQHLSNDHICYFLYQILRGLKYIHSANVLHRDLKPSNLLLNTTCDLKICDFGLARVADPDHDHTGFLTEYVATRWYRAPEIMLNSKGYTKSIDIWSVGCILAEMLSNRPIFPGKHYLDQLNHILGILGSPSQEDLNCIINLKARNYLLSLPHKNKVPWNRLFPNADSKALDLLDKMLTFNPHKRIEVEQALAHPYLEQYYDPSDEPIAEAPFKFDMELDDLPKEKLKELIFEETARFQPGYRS

inhibition [11] | SMILES | IC50 [1] | IC50 [2] | IC50 [3] | selectivity ratio [4] | IC50 [5] | IC50 [6] | Activity [7] | Activity [8] | Activity [9] | Activity [10] | Activity [12] | Activity [13] | Activity [14] | Activity [15] | fold change (FC) [7] | Activity [16] | Activity [17] | Activity [18] | Activity [19]
 | C=C(C)[C@@H]1CC[C@]2(C(=O)NCc3cccnc3)CC[C@]3(C)[C@H](CC[C@@H]4[C@@]5(C)CC[C@H](O)C(C)(C)[C@@H]5CC[C@]43C)[C@@H]12 | 18.1 µM | 25.3 µM | 38.7 µM | 1 | 23.6 µM | 17.5 µM |  |  |  |  |  |  |  |  |  |  |  |  | 
 | C=C(C)[C@@H]1CC[C@]2(C(=O)O)CC[C@]3(C)[C@H](CC[C@@H]4[C@@]5(C)CC[C@H](OC(=O)CCC(=O)NCc6ccncc6)C(C)(C)[C@@H]5CC[C@]43C)[C@@H]12 | 32.1 µM | 22.6 µM | > 50 µM |  | 40.9 µM | > 50 µM | inactive | inactive | inactive | inactive |  |  |  |  |  |  |  |  | 
 | C=C(C)[C@@H]1CC[C@]2(C(=O)NCc3ccncc3)CC[C@]3(C)[C@H](CC[C@@H]4[C@@]5(C)CC[C@H](O)C(C)(C)[C@@H]5CC[C@]43C)[C@@H]12 | 11.6 µM | 18.6 µM | 21.1 µM | 1 | 14.8 µM | 11.2 µM |  |  |  |  |  |  |  |  |  |  |  |  | 
Active | C=C(C)[C@@H]1CC[C@]2(C(=O)O)CC[C@]3(C)[C@H](CC[C@@H]4[C@@]5(C)CC[C@H](OC(=O)CCC(=O)NCc6ccccn6)C(C)(C)[C@@H]5CC[C@]43C)[C@@H]12 | 2.4 µM | 6.9 µM | 2.2 µM | 19.3 | 2.3 µM | 46.2 µM |  | Active | Active | Active | Active | Active | inactive | inactive | <=18 | Active | Non-Toxic | inactive | Active
Active | C=C(C)[C@@H]1CC[C@]2(C(=O)O)CC[C@]3(C)[C@H](CC[C@@H]4[C@@]5(C)CC[C@H](OC(=O)CCC(=O)NCc6cccnc6)C(C)(C)[C@@H]5CC[C@]43C)[C@@H]12 | 0.5 µM | 6.5 µM | 1.4 µM | 100 | 2.4 µM | 50 µM |  | Active | Active | Active | Active | Active | inactive | inactive | 12 | Active | Non-Toxic | inactive | Active
 | C=C(C)[C@@H]1CC[C@]2(C(=O)NCc3ccccn3)CC[C@]3(C)[C@H](CC[C@@H]4[C@@]5(C)CC[C@H](O)C(C)(C)[C@@H]5CC[C@]43C)[C@@H]12 | 16.4 µM | 18.6 µM | 27 µM | 1 | 14.7 µM | 15.8 µM |  |  |  |  |  |  |  |  |  |  |  |  | 
